The target of this experiment is Nuclear receptor subfamily 5 group A member 2 (Homo sapiens) (UniProt O00482). Kind of experiment: potency against LRH1-driven Cyp19 reporter – cell-based, HEK293T, Cyp19 aromatase-luciferase, luminescence, powder samples, dose response (AID 488782). Particulars: 20 h. Put shortly:
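Assay system: HEK293T cells carrying LRH1 plus Cyp19-luciferase reporter; timing: bulk transfection 24 h before replating, compound exposure 20 h; measured by: luminescence from luciferase reporter; measure: IC50 from sigmoidal fit of DMSO-normalized inhibition; repeats: triplicate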

Active and inactive are the calls of the source.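 The calls were made as follows: active = concentration giving half-maximal inhibition of the luciferase signal, from the fitted curve, at 5 µM or lower; inactive = half-inhibition concentration above 5 µM.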

Sequence of Nuclear receptor subfamily 5 group A member 2 (Homo sapiens) (O00482 whole entry, looked up): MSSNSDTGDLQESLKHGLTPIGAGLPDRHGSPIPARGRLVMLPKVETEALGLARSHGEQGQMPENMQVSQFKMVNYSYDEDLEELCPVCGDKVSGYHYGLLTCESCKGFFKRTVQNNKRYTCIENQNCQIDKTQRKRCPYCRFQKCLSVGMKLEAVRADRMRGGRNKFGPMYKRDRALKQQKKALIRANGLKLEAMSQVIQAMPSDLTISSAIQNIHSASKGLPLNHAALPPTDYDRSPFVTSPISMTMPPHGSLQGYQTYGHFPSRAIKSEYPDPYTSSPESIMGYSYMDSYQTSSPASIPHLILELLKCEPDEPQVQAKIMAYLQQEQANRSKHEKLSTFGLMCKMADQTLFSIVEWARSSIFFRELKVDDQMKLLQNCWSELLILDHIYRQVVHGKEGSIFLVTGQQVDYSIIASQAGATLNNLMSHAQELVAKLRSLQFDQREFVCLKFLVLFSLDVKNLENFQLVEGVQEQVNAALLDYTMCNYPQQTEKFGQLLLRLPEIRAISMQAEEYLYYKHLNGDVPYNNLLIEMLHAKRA

Take `CCn1c(=O)cc(N2CCN(c3cccc(C(F)(F)F)c3)CC2)[nH]c1=O`: the IC50 – broadly, the concentration needed to halve the response being measured – was 1000 nM.
Turning to `Cn1c(=O)cc(N2CCN(c3cccc(Cl)c3)CC2)[nH]c1=O`, the IC50 is 1100 nM.
`CC(C)Cn1c(=O)cc(N2CCN(c3cccc(C(F)(F)F)c3)CC2)[nH]c1=O`: the IC50 was 110 nM.
The same measure, in the same setting: to `O=c1cc(N2CCN(c3cccc(Cl)c3Cl)CC2)[nH]c(=O)n1C1CCCCC1` belongs 430 nM.
Take `O=c1cc(N2CCN(c3ccccc3)CC2)[nH]c(=O)n1C1CCCCC1`: the half-maximal inhibitory concentration (IC50) was 2600 nM.
Consider `CCn1c(=O)cc(N2CCN(c3cccc(Cl)c3)CC2)[nH]c1=O`, for which the 50% inhibitory concentration (IC50) is 4200 nM.
On the same count and under the same terms, the figure for `O=c1cc(N2CCN(c3nc(-c4ccccc4)ns3)CC2)[nH]c(=O)n1C1CCCCC1` is 4800 nM; for `O=c1cc(N2CCN(c3cccc(Cl)n3)CC2)[nH]c(=O)n1C1CCCCC1` it is 538 nM.
Take `O=c1cc(N2CCN(c3cccc(Cl)c3)CC2)[nH]c(=O)n1C1CCCCC1`: the IC50 is 3700 nM.
The same measure, in the same setting: the figure for `O=c1cc(N2CCN(c3ccnc4cc(Cl)ccc34)CC2)[nH]c(=O)n1C1CCCCC1` is 4000 nM.
As to `O=c1cc(N2CCN(c3cccc(C(F)(F)F)c3)CC2)[nH]c(=O)n1C1CCCCC1`, the IC50 is 320 nM.
Same read-out and setting: to `C=CCn1c(=O)cc(N2CCN(c3cccc(C(F)(F)F)c3)CC2)[nH]c1=O` belongs 570 nM.
Turning to `O=c1cc(N2CCN(C3CCCCC3)CC2)[nH]c(=O)n1C1CCCCC1`, the concentration for half-maximal inhibition (IC50) is 921 nM.
As for `O=c1cc(N2CCN(Cc3ccc(Cl)cc3)CC2)[nH]c(=O)n1C1CCCCC1`, the “fold change, lower = inhibition” value (at 10 µM (top of the series)) is “inactive”.

Source of the values: PubChem BioAssay AID488782 (The Scripps Research Institute Molecular Screening Center, 2010).
